The subject of assay [1] is Mycobacterium tuberculosis. Briefly: Antitubercular activity against Mycobacterium tuberculosis H37Rv by microplate Alamar Blue assay. Type of assay: functional. In short, it runs like this: (§1)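 Mycobacterium tuberculosis strains were used: H37Rv, and clinical strains from KwaZulu-Natal (MDR KZN494 and V2475; XDR TF274 and R506). Growth was read by microplate Alamar Blue assay. MIC is the lowest drug concentration giving at least a 90% reduction of the bacterial growth signal. Values are the average of three individual measurements.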

Assay [2] in a line: Selectivity index, ratio of IC50 for african green monkey vero cells to MIC90 for Mycobacterium tuberculosis H37Rv. Type of assay: functional.
For assay [3], the system named is Mycobacterium tuberculosis. As to the kind of experiment: Antitubercular activity against Mycobacterium tuberculosis H37Rv in 300 mg/kg, po dosed Balb/c mouse serum measured after 7 days by serum inhibition titration based microplate Alamar Blue assay. Details: dose 300 mg/kg. The class given is functional, organism-based. In short, it runs like this:
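Six-week-old female BALB/c mice got a single oral gavage of 100 or 300 mg/kg, ground to a suspension in 0.5% carboxymethyl cellulose. Controls were isoniazid 10 mg/kg and vehicle. Cardiac blood was taken at 15, 30 and 60 min and serum separated. Serum was two-fold serially diluted, 10^4 CFU H37Rv added, incubated 7 days and read by MABA.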

In assay [4] the test system is Mycobacterium tuberculosis. Briefly: Antitubercular activity against drug-susceptible Mycobacterium tuberculosis V4207 by microplate Alamar Blue assay. Type of assay: functional.
For a further assay, the system named is Vero. Briefly: Cytotoxicity against african green monkey Vero cells by microplate Alamar Blue assay. The class given is cell-based. Conditions: Chlorocebus sabaeus. A digest of the protocol:
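Cytotoxicity was measured on Vero cells in microplate Alamar Blue assay format.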

Assay [5] deals with Mycobacterium tuberculosis. Briefly: Ratio of isoniazid MIC to compound MIC for Mycobacterium tuberculosis H37Rv. The class given is functional.
Assay [6] concerns Mycobacterium tuberculosis. As to the kind of experiment: Antitubercular activity against Mycobacterium tuberculosis H37Rv after 21 days by spectrophotometric analysis. The following applies: 504 h. The class given is functional.
The test system of assay [7] is Mycobacterium tuberculosis. As to the kind of experiment: Antitubercular activity against Mycobacterium tuberculosis H37Rv. The class given is functional. A digest of the protocol:
as §1

Results on 45 compounds are retold here after ChEMBL document CHEMBL2346611, “Preliminary structure-activity relationships and biological evaluation of novel antitubercular indolecarboxamide derivatives against drug-susceptible and drug-resistant Mycobacterium tuberculosis strains” (J Med Chem, 2013).

Values after ≈ are worked out from the molar mass of the structure shown. Active and inactive are the calls of the source. The rule behind the calls is not given here.

Turning to `Cc1cc(C)c2c(C(=O)NC3CCCCCC3)c[nH]c2c1`, the MIC90 in assay [1] was determined as 200 µM (≈ 56.9 µg/mL).

`Cc1cc(C)c2cc(C(=O)NC3CCCCCC3)[nH]c2c1`: the “Selectivity Index” value in assay [2] was over 3600. Further, in assay [3], the outcome was inactive. Moreover, the MIC90 was determined as 0.11 µM (≈ 0.0313 µg/mL) in assay [4] and 0.055 µM (≈ 0.0156 µg/mL) in assay [1]. The IC50 in the assay on Vero was over 200 µM. Besides, the Ratio in assay [5] was determined as 5.

`NNC(=O)c1ccncc1` [ISONIAZID] yielded an MIC90 in assay [1] of 0.29 µM (≈ 0.0398 µg/mL).

For the compound `Cc1cc(C)c2cc(C(=O)NC3CCCCCC3)oc2c1`, the MIC90 in assay [1] was found to be 56 µM (≈ 16 µg/mL).

As for `Cc1cc(C)c2c(C(=O)NC3C4CC5CC(C4)CC3C5)c[nH]c2c1` (stereo not given), the MIC90 in assay [1] is 200 µM (≈ 64.5 µg/mL).

Take `Cc1cc(C)c2cc(C(=O)NC3CC3)[nH]c2c1`: the MIC90 in assay [1] is 561 µM (≈ 128 µg/mL).

As for `Cc1cc(C)c2cc(C(=O)NC3CCCCCCC3)oc2c1`, in assay [1], the MIC90 was determined as 27 µM (≈ 8.08 µg/mL).

`CCCCCCNC(=O)c1cc2c(C)cc(C)cc2o1` registered an MIC90 in assay [1] of 59 µM (≈ 16.1 µg/mL).

Consider `O=C(NC12CC3CC(CC(C3)C1)C2)c1cc2ccc(O)cc2[nH]1`, for which, in assay [1], the MIC90 is 13 µM (≈ 4.04 µg/mL).

For `O=[N+]([O-])c1cn2c(n1)OC[C@@H](OCc1ccc(OC(F)(F)F)cc1)C2` [PRETOMANID], in assay [6], the MIC90 was found to be 0.04 µM (≈ 0.0144 µg/mL).

Consider `O=C(NC1CCCCCCC1)c1cc2cc(Cl)ccc2o1`, for which the MIC90 in assay [1] amounted to 26 µM (≈ 7.95 µg/mL).

Compound `O=C(NC1CCCCCC1)c1cc2c(F)cc(F)cc2[nH]1` gave an MIC90 in assay [1] of 0.86 µM (≈ 0.251 µg/mL).

As to `Cc1cc(C)c2nc(C(=O)NC3CCCCCC3)[nH]c2c1`, in assay [1], the MIC90 was over 224 µM.

In turn, `Cc1cc(C)c2cc(C(=O)NC3CCN(C)CC3)[nH]c2c1` displayed an MIC90 in assay [1] of 448 µM (≈ 128 µg/mL).

`Cc1cc(C)c2cc(C(=O)N(C)C3CCCCC3)[nH]c2c1` gave an MIC90 in assay [1] of 450 µM (≈ 128 µg/mL).

Take `Cc1cc(C)c2cc(C(=O)NC3CCCCC3)[nH]c2c1`: the MIC90 in assay [4] and in assay [1] was 0.93 µM (≈ 0.251 µg/mL) in each case. The IC50 with Vero was over 200 µM.

As to `Cc1cc(C)c2c(C(=O)NC34CC5CC(CC(C5)C3)C4)c[nH]c2c1`, the MIC90 in assay [1] was determined as 200 µM (≈ 64.5 µg/mL).

In assay [1], `Cc1cc(C)c2cc(C(=O)NC3CCCN(C)CC3)[nH]c2c1` (stereo not given) came in with an MIC90 of 428 µM (≈ 128 µg/mL).

In turn, `Cc1cc(C)c2cc(C(=O)NC34CC5CC(CC(C5)C3)C4)oc2c1` showed an MIC90 in assay [1] of 3.1 µM (≈ 1 µg/mL).

Turning to `Cc1cc(C)c2cc(C(=O)NC3CC4CCC3C4)oc2c1` (stereo not given), the MIC90 in assay [1] was determined as 113 µM (≈ 32 µg/mL).

With `O=C(NC1CCCCCCC1)c1cc2c(C(F)(F)F)cc(C(F)(F)F)cc2[nH]1`, in assay [1], the MIC90 came out at 0.04 µM (≈ 0.0163 µg/mL).

In the case of `Cc1cc(C)c2cc(C(=O)NC34CC5CC(CC(C5)C3)C4)[nH]c2c1`, in assay [2], the “Selectivity Index” value is recorded as over 16600. For the same compound, the result in assay [3] was inactive. Besides, the half-inhibitory concentration (IC50) in the assay on Vero is over 200 µM. This compound also came in with an MIC90 in assay [1] of 0.012 µM (≈ 0.00387 µg/mL).

Take `Cc1cc(C)c2c(C(=O)NC3CCCCCCC3)c[nH]c2c1`: the MIC90 in assay [1] came out at 200 µM (≈ 59.7 µg/mL).

In assay [1], `COc1ccc2cc(C(=O)NC34CC5CC(CC(C5)C3)C4)[nH]c2c1` had an MIC90 of 0.77 µM (≈ 0.25 µg/mL).

`COc1cc2[nH]c(C(=O)NC3CCCCCCC3)cc2cn1` yielded an MIC90 in assay [1] of 6.6 µM (≈ 1.99 µg/mL).

Regarding `O=C(NC1CCCCC1)c1cc2ccccc2[nH]1`, the MIC90 in assay [1] was over 528 µM.

Compound `O=C(NC12CC3CC(CC(C3)C1)C2)c1cc2cc(Cl)ccc2o1` had an MIC90 in assay [1] of at least 388 µM.

`Cc1cc(C)c2cc(C(=O)NC3CCCCC3)n(C)c2c1`: the MIC90 in assay [1] was 450 µM (≈ 128 µg/mL).

In the case of `O=C(NC12CC3CC(CC(C3)C1)C2)c1cc2cc(Cl)ccc2[nH]1`, in assay [1], the MIC90 turned out to be 0.38 µM (≈ 0.125 µg/mL).

Compound `Cc1cc(C)c2cc(C(=O)Nc3ccc(C)c(F)c3)[nH]c2c1` yielded an IC50 in the assay with Vero of over 200 µM. For the same compound, the MIC90 in assay [1] was found to be 1.7 µM (≈ 0.504 µg/mL).

As for `COc1nc2ccc(Br)cc2cc1[C@@H](c1ccccc1)[C@@](O)(CCN(C)C)c1cccc2ccccc12` [BEDAQUILINE], the MIC90 in assay [7] amounted to 0.05 µM (≈ 0.0278 µg/mL).

In the assay on Vero, `Cc1cc(C)c2cc(C(=O)NCC3CCCCC3)[nH]c2c1` yielded an IC50 of over 200 µM. Further, the MIC90 in assay [1] is 0.88 µM (≈ 0.25 µg/mL).

In the case of `Cc1cc(C)c2cc(C(=O)Nc3ccccc3)[nH]c2c1`, the IC50 in the assay with Vero is over 200 µM. For the same compound, the MIC90 in assay [1] was 3.8 µM (≈ 1 µg/mL).

As to `Cc1cc(C)c2cc(C(=O)NC3CCCCCCC3)[nH]c2c1`, the “Selectivity Index” value in assay [2] is 4100. In addition, the result in assay [3] was Active. Further, the values for the MIC90 in assay [4] and in assay [1] were 0.026 µM (≈ 0.00776 µg/mL) and 0.013 µM (≈ 0.00388 µg/mL), respectively. The compound further registered a half-inhibitory concentration (IC50) in the assay with Vero of 54 µM.

As for `Cc1cc(C)c2nc(C(=O)NC3CCCCCCC3)[nH]c2c1`, in assay [1], the MIC90 amounted to 1.7 µM (≈ 0.509 µg/mL).

In assay [1], `Cc1cc(C)c2cc(C(=O)N3CCCCC3)[nH]c2c1` displayed an MIC90 of over 499 µM.

In turn, `Cc1cc(C)c2cc(C(=O)Nc3ccncc3)[nH]c2c1` came in with an MIC90 in assay [1] of 240 µM (≈ 63.7 µg/mL).

On to `O=C(NC1CCCCCCC1)c1cc2c(F)cc(F)cc2[nH]1`, for which, in assay [1], the MIC90 was 0.1 µM (≈ 0.0306 µg/mL).

The compound `Cc1cc(C)c2nc(C(=O)NC3C4CC5CC(C4)CC3C5)[nH]c2c1` (stereo not given) came in with an MIC90 in assay [1] of 1.5 µM (≈ 0.485 µg/mL).

With `O=C(NC1CCCCCC1)c1cc2c(C(F)(F)F)cc(C(F)(F)F)cc2[nH]1`, in assay [1], the MIC90 was 0.64 µM (≈ 0.251 µg/mL).

As for `COc1cc2[nH]c(C(=O)NC34CC5CC(CC(C5)C3)C4)cc2cn1`, in assay [1], the MIC90 came to 1.5 µM (≈ 0.488 µg/mL).

For `Cc1cc(C)c2cc(C(=O)NC3CCN(C(C)C)CC3)[nH]c2c1`, the MIC90 in assay [1] was 204 µM (≈ 63.9 µg/mL).

Turning to `Cc1ccc(NC(=O)c2cc3ccccc3[nH]2)cc1F`, the MIC90 in assay [1] came out at 477 µM (≈ 128 µg/mL).

As for `Cc1cc(C)c2cc(C(=O)NC3C4CC5CC(C4)CC3C5)[nH]c2c1` (stereo not given), the “Selectivity Index” value in assay [2] was over 16600. For the same compound, the result in assay [3] was inactive. This compound had a concentration for half-maximal inhibition (IC50) in the assay on Vero of over 200 µM. The compound further came in with an MIC90 in assay [1] of 0.012 µM (≈ 0.00387 µg/mL).

The compound `Cc1cc(C)c2nc(C(=O)NC34CC5CC(CC(C5)C3)C4)[nH]c2c1` returned an MIC90 in assay [1] of 0.39 µM (≈ 0.126 µg/mL).
